Only some compounds are listed: those with a hit (about 2.3% of all), similar ones and a draw of the others.
GPR7 antag = GPR7 receptor antagonists, primary screen, cell-based, fluorescence, single concentration; Neuropeptides B/W receptor type 1 (Homo sapiens), P48145; GPR7-expressing cells, fluorescence antagonist assay; inhibition, % at 4.4 µM; 290,000 compounds, 1.1% hits; AID 1861, 2009; in the data active = inhibition above about 16%, passing the limit was not always enough;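 note: cells stimulated with the agonist NPW; 0% = agonist with vehicle and 100% = vehicle without agonist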
EBV gp42 inh = Epstein-Barr virus gp42 inhibitors, primary screen, biochemical, uHTS, fluorescence polarization. 220,000 compounds, 0.42% hits. Fluorescence polarization binding assay, mP read-out. inhibition, % (tested at 21.74 µM); in the data active = inhibition above about 50%
Target sequence (Q1HVG2 whole entry, looked up): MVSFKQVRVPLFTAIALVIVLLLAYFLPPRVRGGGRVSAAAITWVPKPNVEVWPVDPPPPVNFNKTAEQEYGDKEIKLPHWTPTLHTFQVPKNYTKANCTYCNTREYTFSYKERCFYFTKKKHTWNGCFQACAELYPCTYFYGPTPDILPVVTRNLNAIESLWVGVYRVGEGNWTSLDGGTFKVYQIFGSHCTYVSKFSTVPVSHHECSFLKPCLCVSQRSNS
core dimer inh = inhibitors of HCV core protein dimerization, primary screen, biochemical, TR-FRET, high-throughput; TR-FRET GST/Flag-core106 dimerization, 1536-well; inhibition, % at 5 µM; 300,000 compounds, 0.33% hits;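 active = inhibition above the mean of all tested compounds plus 3 SD, set per screening campaign, cut at about 45% in these data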
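Material: Tagged HCV core106 pair (GST and Flag) | Amount: GST-core106 13.5 nM, Flag-core106 17 nM | Medium: KF-containing HEPES buffer, pH 7.45, DTT, CHAPS, BSA | Reagent: Eu donor and XL665 acceptor anti-tag antibodies | Schedule: 4 h at 22.5 °C | Technique: Time-resolved FRET, ex 340 nm, em 617 and 671 nm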
HCV NS3 hel inh = inhibitors of HCV NS3 helicase, primary screen, biochemical, Cy5 molecular beacon fluorescence; inhibition, % at 10.9 µM; NS3 helicase DNA unwinding; AID 1800, 2009; 290,000 compounds, 0.56% hits; Hepatitis C virus NS3 helicase;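 active = inhibition above the mean of all tested compounds plus 3 SD, set per campaign, cut at about 35% in these data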;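 note: 0% = DMSO wells and 100% = thioflavine S control wells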
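System: Hepatitis C virus NS3 helicase domain fragment enzyme | Reagent: Annealed dual-labelled DNA beacon duplex, ATP-started | Compound dosing: 10.9 µM single point, 0.8% DMSO | Incubation: 1 h reaction at 25 °C, ATP-initiated | Technique: Cy5 fluorescence | Evaluation: Percent inhibition from t60/t0 fluorescence ratio | Benchmarks: Low DMSO, high thioflavine S at 110 µM | Replication: Singlicate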
EBNA-1 inhibitor = EBNA-1 DNA-binding inhibitors, primary screen, biochemical, fluorescence polarization; 300,000 compounds, 0.34% hits; AID 1950, 2009; inhibition, % at 14.8 µM; in the data active = inhibition above about 28%
ZTA counter = ZTA (EBV) inhibition in EBNA-1 counter-screen; ZTA-DNA binding, fluorescence polarization; inhibition, % at 11 µM; 320,000 compounds, 0.15% hits; AID 2234; in the data active = inhibition above about 33%
Target sequence (P03206 whole entry, looked up): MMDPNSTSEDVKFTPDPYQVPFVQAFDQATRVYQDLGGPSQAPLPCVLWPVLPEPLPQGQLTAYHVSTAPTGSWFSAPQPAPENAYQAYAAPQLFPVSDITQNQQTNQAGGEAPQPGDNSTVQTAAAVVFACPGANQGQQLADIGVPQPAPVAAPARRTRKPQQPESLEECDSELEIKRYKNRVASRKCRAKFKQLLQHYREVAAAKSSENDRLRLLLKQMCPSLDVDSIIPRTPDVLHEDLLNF
NS3 hel confirm = HCV NS3 helicase inhibitors, retest, confirmation, biochemical, Cy5 molecular beacon fluorescence, triplicate; shares compounds with HCV NS3 hel inh; NS3 helicase DNA unwinding; inhibition, % at 10.9 µM; 1,600 compounds, 31% hits; AID 1943, 2009;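 active = inhibition above the mean of all tested compounds plus 3 SD, cutoff set per campaign, cut at about 36% in these data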
DNA FID counter = compounds displacing fluorescent DNA intercalator, artefact control for HCV NS3 helicase inhibitor project, biochemical, FID fluorescence, triplicate; AID 1945, 2009; shares compounds with HCV NS3 hel inh; inhibition, % at 7.9 µM; 1,600 compounds, 4% hits; DNA fluorescent intercalator displacement; in the data active = inhibition above about 37%;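 note: 0% = vehicle and 100% = reference compound; higher means more displacement of ethidium bromide from the DNA hairpin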
FID counter DR = compounds displacing fluorescent intercalator from DNA, dose response, counter-screen for HCV NS3 helicase inhibitor project, biochemical, fluorescence; shares compounds with HCV NS3 hel inh; fluorescent intercalator displacement from DNA; IC50, µM; 120 tested, under 10 active; call rule not given here
An asterisk follows results filed as active; · = not tested or not shown.

SMILES	GPR7 antag	EBV gp42 inh	core dimer inh	HCV NS3 hel inh	EBNA-1 inhibitor	ZTA counter	NS3 hel confirm	DNA FID counter	others
NC(=S)N/N=C/c1ccc(C23CC4CC(CC(C4)C2)C3)cc1	-40.6	·	15.2	55.5*	-6.8	3.3	36.8*	-6.0	FID counter DR=>79.4
COc1ccc(S(=O)(=O)N2CCCCCC2)cc1C(=O)N(C)CC(=O)Nc1ccc(Cl)c(Cl)c1	·	·	-1.0	·	4.1	-3.9	·	·
CC(C)C1Cc2nc(Cl)c(C#N)cc2CO1 (centres undefined)	-5.6	-6.8	3.9	0.8	13.2	6.1	·	·
CC(C)(C)c1ccc(S(=O)(=O)N(CCCN2CCOCC2)Cc2cccs2)cc1	2.7	-8.4	5.8	-70.3	-9.9	-15.0	·	·
Cc1cccc(OCCC(=O)Nc2ccc(F)c(Cl)c2)c1	-7.8	17.6	6.7	-15.0	10.0	12.3	·	·
O=C(NCc1ccco1)c1ccc(N2CCCCC2)c([N+](=O)[O-])c1	-6.8	1.3	0.6	49.6*	3.6	1.2	-8.9	-10.6
Cc1ccc(SCC(=O)OCC(=O)N(C)CC(=O)Nc2ccc(F)cc2)cc1C	·	·	-0.2	·	0.1	8.3	·	·
CC(=O)c1ccc(NC(=S)NCC(c2ccco2)N2CCCC2)cc1 (centres undefined)	3.5	2.9	1.9	3.3	2.4	15.9	·	·
CC(=O)C1=C(O)C(=O)N(c2nccs2)C1c1ccccc1 (centres undefined)	3.5	-26.2	0.5	-0.8	-12.8	-2.3	·	·
O=C(O)CCc1ccc(-c2ccc(Cl)cc2)n1Cc1ccco1	-1.5	-7.8	13.0	36.4*	6.9	-3.6	68.0*	-26.5
O=C(Nc1ccc2cn[nH]c2c1)c1c(Cl)cccc1Cl	4.8	4.4	2.1	-3.3	-1.6	-5.4	·	·
O=C1N=C(N2CCN(c3ccccc3)CC2)S/C1=C\c1ccco1	-7.0	-13.7	22.7	17.1	7.3	-18.7	·	·
CCN1CCN(CCNC(=O)c2ccc(/C=C3\Sc4ccccc4N(Cc4ccccc4F)C3=O)cc2)CC1	2.9	5.0	-8.2	-66.1	-16.1	12.5	·	·
C=C(NC(C)=O)c1c(F)cccc1F	·	·	·	·	·	5.1	·	·
COCCNC(=O)C(c1ccc(F)cc1)N(C(=O)CCC(=O)Nc1ccccn1)C1CCCCC1 (centres undefined)	-14.7	·	-11.6	-7.2	1.7	-5.3	·	·
O=C(O)c1ccc(-n2cccc2/C=C2/NC(=O)N(c3cccc(Cl)c3)C2=O)cc1	-10.3	33.4	·	41.2*	·	·	69.5*	-16.7	FID counter DR=>79.4
Cc1cccc(CSc2nc3sc(C)c(C)c3c(=O)n2Cc2ccco2)c1	0.1	-17.9	2.2	39.2*	1.7	0.6	-8.7	7.4
COc1cc(NC(=S)N(C)CCC#N)c(OC)cc1Cl	-15.2	-13.2	0.2	-5.5	-2.0	13.6	·	·
O=C(NCc1cccnc1)c1ccc(-c2cc(Cl)ccc2Cl)o1	2.7	-20.1	-0.1	-7.0	0.5	-12.5	·	·
CCOc1ccc(-c2cc(N)n(S(=O)(=O)c3ccc(OC)c(OC)c3)n2)cc1	0.7	5.0	0.7	-8.5	19.6	-5.9	·	·
CCCCN(C)CCCN1C(=O)C2C(C(=O)Nc3cccc(OC)c3)C3C=CC2(O3)C1C(=O)NC1CCCCC1C (centres undefined)	-5.8	·	1.7	-9.4	-12.7	10.9	·	·
O=C(O)c1ccc(-n2cccc2/C=C2/NC(=O)N(c3ccccc3)C2=O)cc1	10.4	-21.5	-15.7	16.6	-0.1	-7.1	·	·
O=C(COC(=O)c1ccc(Sc2ccccc2)c([N+](=O)[O-])c1)NC1CCS(=O)(=O)C1 (centres undefined)	4.0	-19.0	-0.9	3.7	2.3	-0.5	·	·
Cc1ccccc1/C=C/C(=O)NCC(=O)N1CCC(N(C)C2CCCCC2C)CC1 (centres undefined)	-18.1	-3.0	-4.8	-4.5	-3.3	1.2	·	·
Cc1cc(N2C(=O)C(=O)/C(=C(/O)c3ccc(F)cc3)C2c2cccc(Br)c2)no1 (centres undefined)	-10.6	2.4	-0.4	37.6*	5.1	5.3	64.2*	-20.3
SMILES	GPR7 antag	EBV gp42 inh	core dimer inh	HCV NS3 hel inh	EBNA-1 inhibitor	ZTA counter	NS3 hel confirm	DNA FID counter	others
CCOC(=O)c1[nH]c2ccc(OC)cc2c1NC(=O)c1ccc2c(c1)OCO2	-2.2	2.2	-0.9	-5.9	-19.7	3.9	·	·
CC(C)(C)c1ccc(S(=O)(=O)/N=C2\C=C(NS(=O)(=O)c3ccccc3)C(=O)c3ccccc32)cc1	-5.9	·	43.0	43.4*	8.1	11.7	82.0*	60.3*
COc1cccc(OC)c1OCCCNC1CCCC1	-11.4	·	-0.2	2.2	0.3	5.9	·	·
CCOC(=O)C1=C(O)/C(=C\c2ccc(CNC(=O)C(=O)Nc3ccccc3)o2)N=C1C	-2.7	12.8	13.8	39.6*	1.2	4.3	31.0	-8.1
CCCCn1c(NC(=O)c2ccccc2Cl)c(C#N)c2nc3ccccc3nc21	9.2	-14.1	21.9	46.7*	9.2	15.6	68.7*	-0.5
O=C(NC(=S)NCCO)c1cn(-c2ccccc2)nc1-c1ccccc1	-13.1	1.7	-0.3	1.2	-9.4	-2.3	·	·
O=C1CS/C(=N\N=C\c2ccco2)N1c1ccccc1	3.5	7.1	30.2	41.3*	-4.5	5.8	15.3	20.3
Cc1cc([N+](=O)[O-])ccc1NC(=O)C(C)N1CCN(c2ccccn2)CC1 (centres undefined)	8.1	-11.4	2.0	3.0	-6.4	3.1	·	·
CCN(CC)c1ccc(/C=C(\C#N)c2nc(-c3cccs3)c(NC(C)=O)s2)cc1	4.4	34.2	·	45.5*	·	·	-15.2	13.7
Cc1nc(N[C@@H](Cc2c[nH]c3ccccc23)C(=O)O)c2oc3ccccc3c2n1	-4.5	-5.0	-3.8	42.3*	-2.9	-10.9	-5.3	-9.6
O=C(Nc1nnc(C2=COCCO2)o1)c1cccc(Br)c1	-7.2	·	-4.1	38.8*	4.0	-16.9	-7.7	3.9
Cc1cc(=O)n2c(c1C#N)SC1CCCCC12O (centres undefined)	4.1	-2.6	6.7	55.1*	13.5	6.0	-11.7	-0.1

Screens as filed in PubChem BioAssay.
